Results taken from ChEMBL document CHEMBL5329145, “Antileishmanial evaluation of triazole-butenolide conjugates: design, synthesis, in vitro screening, SAR and in silico ADME predictions” (RSC Med Chem, 2023).
The source made the active and inactive calls. No cut-off for these calls is given here.

Columns and labels:
Leishmania donovani [1] = test: Antileishmanial activity against Leishmania donovani MHOM/IN/80/Dd8 amastigotes infected in mouse J774.A1 cells assessed as inhibition of amastigotes growth incubated for 48 hrs by Steady-Glo reagent based luminescence analysis; assay type: functional, organism-based; details: for IC50: MHOM/IN/80/Dd8, J774.A1, 48 h
In short: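 J774A cells (2×10⁵ per well, RPMI-1640 with 15% FCS) incubated 24 h at 37 °C in CO2, then infected with stationary-phase luciferase promastigotes (2×10⁶ per well) to give amastigotes. Compound added in fresh medium for 48 h at 37 °C. Medium replaced by PBS, Steady-Glo luminescence read, % inhibition vs untreated. IC50 by probit analysis, mean ± SD of three assays.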

[2] = Selectivity index, ratio of CC50 for cytotoxicity against mouse J774.A1 cells to IC50 for antileishmanial activity against Leishmania donovani MHOM/IN/80/Dd8 amastigotes infected in mouse J774.A1 cells; assay type: toxicity, cell-based; details: read-out: Ratio CC50/IC50
In short: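 SI = CC50 in J774A cells (MTT, 48 h) divided by IC50 against intracellular amastigotes (luciferase, 48 h). Both values are means of three independent assays.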

[3] = Cytotoxicity against mouse J774.A1 cells assessed as reduction in cell growth incubated for 48 hrs by MTT assay; assay type: toxicity, cell-based
In short: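 J774A cells seeded at 0.2 million per well, incubated overnight at 37 °C with 5% CO2, then exposed to compound dilutions in DMSO (DMSO controls) for 48 h. Viability by MTT formazan, OD at 600 nm against blank. CC50 is the concentration giving 50% viability loss vs medium-only cells, from probit analysis. Mean ± SD of three assays.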

Leishmania donovani [4] = test: Antileishmanial activity against Leishmania donovani MHOM/IN/80/Dd8 promastigotes transfected with luciferase reporter gene assessed as inhibition of promastigotes growth incubated for 72 hrs by Steady-Glo reagent based luminescence analysis; assay type: functional, organism-based; details: for IC50: MHOM/IN/80/Dd8, 72 h
In short: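 Luciferase-transgenic L. donovani promastigotes kept under G418 (20 μg mL⁻¹) in Medium 199 with 10% FCS at 25 ± 1 °C. Late-log cells seeded at 5×10⁵ per well with serial dilutions in DMSO for 72 h, DMSO controls run alongside. Luminescence read with Steady-Glo. % inhibition = (N−n)/N×100 vs untreated. IC50 by probit analysis, mean ± SD of three assays.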

Plasmodium falciparum = test: Antimalarial activity against Plasmodium falciparum 3D7; assay type: functional, organism-based
Brugia malayi = test: Antifilarial activity against Brugia malayi assessed as reduction in worm viability by measuring inhibition of MTT reduction at 50 to 100 uM incubated for 24 hrs by MTT assay relative to control; assay type: functional; details: dose 50-100 µM
[5] = Stability of compound in golden hamster plasma assessed as compound remaining measured for 120 mins by LC-MS analysis; assay type: ADME, cell-free, Mesocricetus auratus; details: read-out: Stability
In short: (§1)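 Simulated fluids prepared to USP (SGF pH 1.2, SIF pH 6.8, SPF pH 7.4) and hamster plasma pre-incubated at 37 ± 2 °C for 15 min in a shaking water bath, then spiked with compound. Aliquots taken at intervals up to 120 min, quenched with acetonitrile, vortexed and centrifuged. Remaining analyte quantified by LC-MS/MS.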

[6] = Stability of compound in simulated gastric fluid assessed as parent compound remaining at pH 1.2 measured for 120 mins by LC-MS/MS analysis; assay type: ADME; details: read-out: Stability; in short: as §1
[7] = Stability of compound in simulated physiological fluid assessed as compound remaining at pH 7.4 measured for 120 mins by LC-MS analysis; assay type: physicochemical; details: read-out: Stability; in short: as §1
[8] = Volume of distribution in golden hamster at 50 mg/kg, po measured after 5 mins to 24 hrs by LC-MS/MS analysis; assay type: ADME, organism-based, Mesocricetus auratus; details: in vivo, time 5-1440 min
In short: (§2)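 Golden hamsters fasted before dosing, oral 50 mg kg⁻¹. Retro-orbital blood drawn under anesthesia from 5 min to 24 h, spun at 6000g for 20 min, plasma stored at -80 °C. Protein precipitation with acetonitrile containing carbamazepine IS (3 ng mL⁻¹). LC-MS/MS on C18 column, isocratic 90% acetonitrile, positive mode, transition m/z 375.2/198.3. Parameters from non-compartmental analysis.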

[9] = Clearance in golden hamster at 50 mg/kg, po measured after 5 mins to 24 hrs by LC-MS/MS analysis; assay type: ADME, organism-based, Mesocricetus auratus; details: in vivo, time 5-1440 min; in short: as §2
[10] = Cmax in golden hamster at 50 mg/kg, po measured after 5 mins to 24 hrs by LC-MS/MS analysis; assay type: ADME, organism-based, Mesocricetus auratus; design: dose 50 mg/kg, time upper 1440 min, time lower 5 min, route po; details: in vivo; in short: as §2
[11] = Tmax in golden hamster at 50 mg/kg, po measured after 5 mins to 24 hrs by LC-MS/MS analysis; assay type: ADME, organism-based, Mesocricetus auratus; details: in vivo, time 5-1440 min; in short: as §2
[12] = MRT in golden hamster at 50 mg/kg, po measured after 5 mins to 24 hrs by LC-MS/MS analysis; assay type: ADME, organism-based, Mesocricetus auratus; details: in vivo, time 5-1440 min; in short: as §2
[13] = Half life in golden hamster at 50 mg/kg, po measured after 5 mins to 24 hrs by LC-MS/MS analysis; assay type: ADME, organism-based, Mesocricetus auratus; details: in vivo, time 5-1440 min; in short: as §2
[14] = AUC in golden hamster at 50 mg/kg, po measured after 5 mins to 24 hrs by LC-MS/MS analysis; assay type: ADME, organism-based, Mesocricetus auratus; design: time lower 5 min, dose 50 mg/kg, time upper 1440 min, route po; details: in vivo; in short: as §2
[15] = Stability of compound in simulated intestinal fluid assessed as parent compound remaining at pH 6.8 measured for 120 mins by LC-MS/MS analysis; assay type: ADME; details: read-out: Stability; in short: as §1

O=C1OC(O)C(NCc2cn(-c3cccc(C(F)(F)F)c3)nn2)=C1Cl (stereo not given)
IC50 (Leishmania donovani [1]): 8.45 µM | selectivity ratio [2]: 12.1 | CC50 at 48 h [3]: 102 µM | IC50 (Leishmania donovani [4]): 32.4 µM

O=C1OC(O)C(NCc2cn(-c3ccc(F)cc3)nn2)=C1Cl (stereo not given)
inhibition (Leishmania donovani [1]): inactive | IC50 (Plasmodium falciparum): 4.42 µM | IC50 (Leishmania donovani [4]): ≥ 50 µM

O=C1OC(O)C(NCc2cn(-c3ccc4c(c3)OCO4)nn2)=C1Cl (stereo not given)
inhibition (INH) (Brugia malayi): 52% | IC50 (Leishmania donovani [1]): ≥ 50 µM | IC50 (Plasmodium falciparum): 4.34 µM | IC50 (Leishmania donovani [4]): ≥ 50 µM

Cc1ccc(-n2cc(CNC3=C(Cl)C(=O)OC3O)nn2)cc1C (stereo not given)
inhibition (INH) (Brugia malayi): 52% | IC50 (Leishmania donovani [1]): 10.1 µM | selectivity ratio [2]: 9.27 | CC50 at 48 h [3]: 93.5 µM | IC50 (Leishmania donovani [4]): 32.5 µM

C#CCNC1=C(Cl)C(=O)OC1O (stereo not given)
inhibition (INH) (Brugia malayi): 65% | IC50 (Leishmania donovani [1]): 11.3 µM | selectivity ratio [2]: 8.56 | CC50 at 48 h [3]: 97.2 µM | IC50 (Leishmania donovani [4]): ≥ 50 µM

O=C1OC(O)C(NCc2cn(-c3ccccc3Oc3ccccc3)nn2)=C1Cl (stereo not given)
IC50 (Leishmania donovani [1]): ≥ 20 µM | IC50 (Plasmodium falciparum): 4.65 µM | IC50 (Leishmania donovani [4]): ≥ 50 µM

CCCCc1ccc(-n2cc(CNC3=C(Cl)C(=O)OC3O)nn2)cc1 (stereo not given)
inhibition (Leishmania donovani [1]): inactive | IC50 (Leishmania donovani [4]): ≥ 50 µM

O=C1OC(O)C(NCc2cn(-c3ccc(F)c(Cl)c3)nn2)=C1Cl (stereo not given)
IC50 (Leishmania donovani [1]): 10.6 µM | selectivity ratio [2]: 7.38 | CC50 at 48 h [3]: 78 µM | IC50 (Leishmania donovani [4]): 35.5 µM

O=C1OC(O)C(NCc2cn(-c3ccc(F)c(F)c3)nn2)=C1Cl (stereo not given)
remaining at 2 h [5]: ≥ 70% | remaining at 2 h [6]: ≥ 70% | remaining at 2 h [7]: ≥ 70% | Vd [8]: 38.15 L/kg | IC50 (Leishmania donovani [1]): 8.4 µM | selectivity ratio [2]: 20.5 | CL/F [9]: 207 mL/min/kg | IC50 (Plasmodium falciparum): 3.65 µM | Cmax [10]: 1110 ng/mL | Tmax [11]: 2 h | MRT [12]: 3.64 h | half-life [13]: 2.15 h | CC50 at 48 h [3]: 172 µM | AUC [14]: 4500 ng·h/mL | remaining at 2 h [15]: ≥ 70% | IC50 (Leishmania donovani [4]): ≥ 50 µM

Cc1cc(C)c(-n2cc(CNC3=C(Cl)C(=O)OC3O)nn2)c(C)c1 (stereo not given)
IC50 (Leishmania donovani [1]): ≥ 20 µM | IC50 (Leishmania donovani [4]): ≥ 50 µM

O=C1OC(O)C(NCc2cn(-c3ccccc3)nn2)=C1Cl (stereo not given)
inhibition (Leishmania donovani [1]): inactive | IC50 (Leishmania donovani [4]): ≥ 50 µM

COc1ccc(-n2cc(CNC3=C(Cl)C(=O)OC3O)nn2)cc1 (stereo not given)
IC50 (Leishmania donovani [1]): ≥ 25 µM | IC50 (Plasmodium falciparum): 4.9 µM | IC50 (Leishmania donovani [4]): ≥ 50 µM

CC(C)(C)c1ccc(-n2cc(CNC3=C(Cl)C(=O)OC3O)nn2)cc1 (stereo not given)
IC50 (Leishmania donovani [1]): ≥ 25 µM | IC50 (Plasmodium falciparum): 4.4 µM | IC50 (Leishmania donovani [4]): ≥ 50 µM

Cc1ccc(C)c(-n2cc(CNC3=C(Cl)C(=O)OC3O)nn2)c1 (stereo not given)
IC50 (Leishmania donovani [1]): ≥ 50 µM | IC50 (Plasmodium falciparum): 4.57 µM | IC50 (Leishmania donovani [4]): ≥ 50 µM

O=C1OC(O)C(NCc2cn(-c3ccc(Cl)cc3)nn2)=C1Cl (stereo not given)
IC50 (Leishmania donovani [1]): ≥ 50 µM | IC50 (Leishmania donovani [4]): ≥ 50 µM

COc1ccc(-n2cc(CNC3=C(Cl)C(=O)OC3O)nn2)cc1OC (stereo not given)
inhibition (Leishmania donovani [1]): inactive | inhibition (Leishmania donovani [4]): inactive

CCc1ccc(-n2cc(CNC3=C(Cl)C(=O)OC3O)nn2)cc1 (stereo not given)
inhibition (Leishmania donovani [1]): inactive | IC50 (Leishmania donovani [4]): ≥ 50 µM

O=C1OC(O)C(NCc2cn(-c3ccc(Cl)c(Cl)c3)nn2)=C1Cl (stereo not given)
inhibition (INH) (Brugia malayi): 52% | IC50 (Leishmania donovani [1]): 8.63 µM | selectivity ratio [2]: 9.75 | CC50 at 48 h [3]: 84.2 µM | IC50 (Leishmania donovani [4]): 34.1 µM

O=C1OC(O)C(NCc2cn(-c3ccccc3[N+](=O)[O-])nn2)=C1Cl (stereo not given)
IC50 (Leishmania donovani [1]): ≥ 25 µM | IC50 (Leishmania donovani [4]): ≥ 50 µM

CC(C)c1ccc(-n2cc(CNC3=C(Cl)C(=O)OC3O)nn2)cc1 (stereo not given)
IC50 (Leishmania donovani [1]): ≥ 50 µM | inhibition (Leishmania donovani [4]): inactive

Cc1ccc(-n2cc(CNC3=C(Cl)C(=O)OC3O)nn2)cc1F (stereo not given)
inhibition (INH) (Brugia malayi): 66% | IC50 (Leishmania donovani [1]): ≥ 20 µM | IC50 (Leishmania donovani [4]): ≥ 50 µM

CCCCCCCCCCCCCCCCOP(=O)([O-])OCC[N+](C)(C)C [MILTEFOSINE]
IC50 (Leishmania donovani [1]): 9.42 µM | selectivity ratio [2]: 5.53 | CC50 at 48 h [3]: 52.1 µM

Cc1ccc(-n2cc(CNC3=C(Cl)C(=O)OC3O)nn2)cc1 (stereo not given)
inhibition (Leishmania donovani [1]): inactive | IC50 (Leishmania donovani [4]): ≥ 50 µM

COc1cc(-n2cc(CNC3=C(Cl)C(=O)OC3O)nn2)cc(OC)c1OC (stereo not given)
IC50 (Leishmania donovani [1]): 11.3 µM | selectivity ratio [2]: 7.5 | CC50 at 48 h [3]: 84.8 µM | IC50 (Leishmania donovani [4]): ≥ 100 µM

O=C1OC(O)C(NCc2cn(-c3ccc(F)c(C(F)(F)F)c3)nn2)=C1Cl (stereo not given)
IC50 (Leishmania donovani [1]): 9.02 µM | selectivity ratio [2]: 15 | CC50 at 48 h [3]: 136 µM | IC50 (Leishmania donovani [4]): 30.6 µM
